For data set [1], the target named is T1, Nitric oxide synthase, inducible (Mus musculus) (UniProt P29477).
T1 sequence (whole entry): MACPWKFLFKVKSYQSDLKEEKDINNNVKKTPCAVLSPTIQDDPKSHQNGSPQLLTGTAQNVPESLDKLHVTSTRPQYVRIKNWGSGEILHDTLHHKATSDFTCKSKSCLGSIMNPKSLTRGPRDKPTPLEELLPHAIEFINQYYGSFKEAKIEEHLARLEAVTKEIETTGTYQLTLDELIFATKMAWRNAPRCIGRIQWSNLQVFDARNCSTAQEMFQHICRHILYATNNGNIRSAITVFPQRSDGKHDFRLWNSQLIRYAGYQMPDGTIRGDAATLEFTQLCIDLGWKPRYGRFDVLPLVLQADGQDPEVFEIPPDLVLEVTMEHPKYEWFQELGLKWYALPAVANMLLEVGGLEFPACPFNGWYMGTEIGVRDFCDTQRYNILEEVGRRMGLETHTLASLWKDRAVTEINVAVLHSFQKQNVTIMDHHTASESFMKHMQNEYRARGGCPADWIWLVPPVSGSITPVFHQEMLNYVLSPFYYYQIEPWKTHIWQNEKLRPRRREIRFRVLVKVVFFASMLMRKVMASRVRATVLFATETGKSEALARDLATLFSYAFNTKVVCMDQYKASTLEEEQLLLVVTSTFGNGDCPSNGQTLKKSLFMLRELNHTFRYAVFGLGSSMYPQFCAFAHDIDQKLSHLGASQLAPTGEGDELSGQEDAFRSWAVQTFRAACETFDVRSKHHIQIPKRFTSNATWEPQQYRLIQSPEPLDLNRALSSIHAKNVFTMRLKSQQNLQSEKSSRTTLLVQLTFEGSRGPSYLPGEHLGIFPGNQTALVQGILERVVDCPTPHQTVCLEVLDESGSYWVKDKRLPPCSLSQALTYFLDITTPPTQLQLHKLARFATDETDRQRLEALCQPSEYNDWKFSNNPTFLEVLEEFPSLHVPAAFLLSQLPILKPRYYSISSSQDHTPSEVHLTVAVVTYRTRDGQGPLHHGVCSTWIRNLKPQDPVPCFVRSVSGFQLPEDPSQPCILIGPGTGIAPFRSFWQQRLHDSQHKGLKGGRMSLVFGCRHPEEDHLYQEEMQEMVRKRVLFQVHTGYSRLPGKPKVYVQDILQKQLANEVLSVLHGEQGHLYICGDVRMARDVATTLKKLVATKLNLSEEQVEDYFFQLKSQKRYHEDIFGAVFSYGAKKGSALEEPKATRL
The data set can be described thus: Inhibition of iNOS-mediated NO production in LPS-induced mouse RAW264.7 cells at 10 uM after 24 hrs by griess method. Format: cell-based. The method in brief:
(§1)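 RAW 264.7 cells in DMEM with 10% FBS and 1% antibiotics at 37 °C, 5% CO₂, plated at 2 × 10⁵ cells/well and pre-incubated 2 h. Compound and LPS were then added together for 24 h. Medium readouts: for NO, nitrite by Griess reagent at OD 550 nm; for PGE₂, commercial ELISA.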

Data set [2] concerns the target T2, Prostaglandin G/H synthase 2 (Mus musculus) (UniProt Q05769).
T2 sequence (whole entry): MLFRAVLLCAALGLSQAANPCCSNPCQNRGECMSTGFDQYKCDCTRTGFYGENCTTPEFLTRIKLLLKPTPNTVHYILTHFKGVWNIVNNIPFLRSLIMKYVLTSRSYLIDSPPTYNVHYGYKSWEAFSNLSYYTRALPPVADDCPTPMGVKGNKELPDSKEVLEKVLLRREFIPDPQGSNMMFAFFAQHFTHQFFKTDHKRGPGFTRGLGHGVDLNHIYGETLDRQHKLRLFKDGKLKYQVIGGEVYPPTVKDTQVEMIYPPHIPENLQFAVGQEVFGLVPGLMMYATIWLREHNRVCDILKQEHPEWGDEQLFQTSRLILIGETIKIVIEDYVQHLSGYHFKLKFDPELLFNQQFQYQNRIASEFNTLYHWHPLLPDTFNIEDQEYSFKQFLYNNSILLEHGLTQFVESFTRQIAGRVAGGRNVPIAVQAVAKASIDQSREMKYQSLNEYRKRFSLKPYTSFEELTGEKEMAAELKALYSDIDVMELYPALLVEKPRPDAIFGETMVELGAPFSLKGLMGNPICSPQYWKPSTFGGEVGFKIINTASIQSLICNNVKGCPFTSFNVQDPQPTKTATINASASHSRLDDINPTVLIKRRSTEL
The data set can be described thus: Inhibition of COX2-mediated PGE2 production in LPS-induced mouse RAW264.7 cells at 10 uM after 24 hrs by ELISA. It is filed as cell-based. The essentials: as §1

Data set [3] is described as follows: Cytotoxicity against mouse RAW264.7 cells assessed as reduction in cell viability at 10 uM after 24 hrs by MTT assay.

As for `O=c1cc(-c2ccccc2)oc2c(-c3ccoc3)c(O)cc(O)c12`, the inhibition in data set [1] came out at 8.3%; in data set [2], 26.7%. Moreover, the reduction in viability at 24 h, 10 µM in data set [3] was below 10%.

Turning to `O=c1cc(-c2ccccc2)oc2c(-c3ccncc3)c(O)cc(O)c12`, the inhibition in data set [1] came out at 29.1%; in data set [2] it was 92.4%. For the same compound, the reduction in viability at 24 h, 10 µM in data set [3] is below 10%.

Consider `O=c1cc(-c2ccccc2)oc2c(-c3cccnc3)c(O)cc(O)c12`, for which the inhibition in data set [1] is 16.7%; in data set [2], 48.1%. The reduction in viability at 24 h, 10 µM in data set [3] is below 10%.

`O=c1cc(-c2ccccc2)oc2c(-c3ccsc3)c(O)cc(O)c12`: the inhibition came to 7.6% in data set [1] and 31.4% in data set [2]. Besides, the reduction in viability at 24 h, 10 µM in data set [3] was below 10%.

Regarding `O=c1cc(-c2ccccc2)oc2cc(O)cc(O)c12`, the inhibition in data set [1] amounted to 8.9%; in data set [2], 74%.

`Cc1c(O)cc(O)c2c(=O)cc(-c3ccccc3)oc12`: the inhibition in data set [1] turned out to be 3.7%; in data set [2], 44.3%. Moreover, the reduction in viability at 24 h, 10 µM in data set [3] is below 10%.

(Values after ChEMBL document CHEMBL1828608, “A chrysin analog exhibited strong inhibitory activities against both PGE2 and NO production” (Eur J Med Chem, 2011).)
